Measurements as given in ChEMBL document CHEMBL1765069, “Decahydroquinoline amides as highly selective CB2 agonists: role of selectivity on in vivo efficacy in a rodent model of analgesia” (Bioorg Med Chem Lett, 2011).

Experiments:
Cannabinoid receptor 2 [1] = biological target: T1, Cannabinoid receptor 2 (Homo sapiens, UniProt P34972); assay: Agonist activity at human CB2 receptor expressed in CHOK1 cells assessed as inhibition of forskolin-induced cAMP production treated 15 mins before forskolin challenge measured after 1 hr by HTRF assay; format: functional, cell-based, CHO-K1
T1 sequence (P34972 whole entry): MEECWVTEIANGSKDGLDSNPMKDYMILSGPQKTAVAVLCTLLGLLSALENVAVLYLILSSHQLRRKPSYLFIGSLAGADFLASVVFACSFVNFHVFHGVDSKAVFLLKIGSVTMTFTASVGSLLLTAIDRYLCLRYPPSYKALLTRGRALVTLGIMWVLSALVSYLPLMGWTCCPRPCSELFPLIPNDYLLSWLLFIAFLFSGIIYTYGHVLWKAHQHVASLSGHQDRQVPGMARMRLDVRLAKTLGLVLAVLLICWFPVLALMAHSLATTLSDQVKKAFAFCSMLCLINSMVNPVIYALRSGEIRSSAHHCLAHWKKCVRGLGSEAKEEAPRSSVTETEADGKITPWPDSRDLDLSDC
In short: (§1)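 CHO-K1 cells (1000 per well) expressing human or rat CB1 or CB2 were preincubated with compound for 15 min at room temperature. Forskolin was then added at its EC70 for 30 min at room temperature. cAMP was detected by HTRF (d2-cAMP plus anti-cAMP cryptate) after a final 1 h incubation at room temperature. Values are reported as IC50 with % Emax.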

Cannabinoid receptor 2 [2] = biological target: T1, Cannabinoid receptor 2; assay: Agonist activity at human CB2 receptor expressed in CHOK1 cells assessed as inhibition of forskolin-induced cAMP production treated 15 mins before forskolin challenge measured after 1 hr by HTRF assay relative to control; format: functional, cell-based; conditions: CHO-K1
In short: (§2)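 CHO-K1 cells (1000 per well) expressing human or rat CB1 or CB2 were preincubated with compound at room temperature for 15 min. Forskolin at EC70 was then added for a further 30 min at room temperature. cAMP was read by HTRF (d2-cAMP plus anti-cAMP-cryptate, final 1 h at room temperature). IC50 and % Emax were reported.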

[3] = Distribution coefficient, log P of the compound; format: physicochemical; conditions: octanol/water
[4] = Fraction unbound in rat plasma; format: ADME, cell-free
Cannabinoid receptor 1 [5] = biological target: T2, Cannabinoid receptor 1 (Homo sapiens, UniProt P21554); assay: Agonist activity at human CB1 receptor expressed in CHOK1 cells assessed as inhibition of forskolin-induced cAMP production treated 15 mins before forskolin challenge measured after 1 hr by HTRF assay; format: functional, cell-based, CHO-K1; in short: as §1
T2 sequence (P21554 whole entry): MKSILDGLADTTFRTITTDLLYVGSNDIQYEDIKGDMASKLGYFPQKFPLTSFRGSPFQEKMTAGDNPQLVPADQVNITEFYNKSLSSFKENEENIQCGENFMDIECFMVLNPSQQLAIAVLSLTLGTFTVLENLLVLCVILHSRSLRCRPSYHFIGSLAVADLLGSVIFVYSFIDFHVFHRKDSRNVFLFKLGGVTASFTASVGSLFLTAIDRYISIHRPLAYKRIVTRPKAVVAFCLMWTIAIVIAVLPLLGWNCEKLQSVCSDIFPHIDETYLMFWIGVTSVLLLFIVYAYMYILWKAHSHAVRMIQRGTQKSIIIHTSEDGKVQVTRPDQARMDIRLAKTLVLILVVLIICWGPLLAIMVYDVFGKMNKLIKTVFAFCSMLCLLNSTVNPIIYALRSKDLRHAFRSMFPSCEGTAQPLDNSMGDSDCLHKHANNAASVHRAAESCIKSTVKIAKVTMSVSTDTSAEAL

Cannabinoid receptor 1 [6] = biological target: T2, Cannabinoid receptor 1; assay: Agonist activity at human CB1 receptor expressed in CHOK1 cells assessed as inhibition of forskolin-induced cAMP production treated 15 mins before forskolin challenge measured after 1 hr by HTRF assay relative to control; format: functional, cell-based; conditions: CHO-K1; in short: as §2
Homo sapiens = organism: Homo sapiens; assay: Selectivity ratio of IC50 for human CB1 receptor to IC50 for human CB2 receptor
Cerebrospinal fluid = assay: Drug level in rat complete Freund's adjuvant-induced inflammation model cerebrospinal fluid at 30 mg/kg, sc; format: ADME, organism-based; set-up: dose 30 mg/kg, route subcutaneous; conditions: in vivo, read-out: Drug uptake
In short: (§3)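 In the rat CFA hyperalgesia experiments, after 30 mpk subcutaneous dosing, compound levels (nM) were measured in plasma, brain homogenate and cerebrospinal fluid.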

Rattus norvegicus [7] = assay: Antiinflammatory activity in rat assessed as inhibition of complete Freund's adjuvant-induced paw withdrawal threshold at 10 mg/kg, sc after 60 mins (reference value: 4.8%); format: functional; conditions: 1 h, route subcutaneous
In short: (§4)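 Rat complete Freund's adjuvant hyperalgesia model. Compound was given subcutaneously at 10, 30 or 100 mpk. Paw withdrawal threshold was read at the 60 min timepoint and expressed as % reversal.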

Rattus norvegicus [8] = assay: Antiinflammatory activity in rat assessed as inhibition of complete Freund's adjuvant-induced paw withdrawal threshold at 100 mg/kg, sc after 60 mins (reference value: 4.8%); format: functional; conditions: 1 h, route subcutaneous; in short: as §4
Rattus norvegicus [9] = assay: Antiinflammatory activity in rat assessed as inhibition of complete Freund's adjuvant-induced paw withdrawal threshold at 30 mg/kg, sc after 60 mins (reference value: 4.8%); format: functional; conditions: 1 h, route subcutaneous; in short: as §4
Cannabinoid receptor 1 [10] = biological target: Cannabinoid receptor 1 (Rattus norvegicus, UniProt P20272); assay: Agonist activity at rat CB1 receptor expressed in CHOK1 cells assessed as inhibition of forskolin-induced cAMP production treated 15 mins before forskolin challenge measured after 1 hr by HTRF assay; format: functional, cell-based, CHO-K1; in short: as §1
Cannabinoid receptor 1 (Rattus norvegicus, UniProt P20272), sequence (P20272 whole entry): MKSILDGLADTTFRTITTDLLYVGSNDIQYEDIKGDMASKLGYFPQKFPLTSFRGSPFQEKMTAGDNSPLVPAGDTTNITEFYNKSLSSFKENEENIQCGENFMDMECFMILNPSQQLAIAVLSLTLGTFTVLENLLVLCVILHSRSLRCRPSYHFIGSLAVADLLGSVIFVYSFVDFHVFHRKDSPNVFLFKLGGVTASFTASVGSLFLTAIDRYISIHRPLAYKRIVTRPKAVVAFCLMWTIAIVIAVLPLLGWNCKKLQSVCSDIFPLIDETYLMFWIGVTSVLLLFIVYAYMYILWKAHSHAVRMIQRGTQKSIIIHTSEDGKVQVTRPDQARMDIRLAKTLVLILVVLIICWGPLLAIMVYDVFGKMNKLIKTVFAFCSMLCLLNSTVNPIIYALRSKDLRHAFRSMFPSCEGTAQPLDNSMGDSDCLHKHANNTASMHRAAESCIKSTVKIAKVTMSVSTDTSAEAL

Cannabinoid receptor 2 [11] = biological target: T3, Cannabinoid receptor 2 (Rattus norvegicus, UniProt Q9QZN9); assay: Agonist activity at rat CB2 receptor expressed in CHOK1 cells assessed as inhibition of forskolin-induced cAMP production treated 15 mins before forskolin challenge measured after 1 hr by HTRF assay; format: functional, cell-based, CHO-K1; in short: as §1
T3 sequence (Q9QZN9 whole entry): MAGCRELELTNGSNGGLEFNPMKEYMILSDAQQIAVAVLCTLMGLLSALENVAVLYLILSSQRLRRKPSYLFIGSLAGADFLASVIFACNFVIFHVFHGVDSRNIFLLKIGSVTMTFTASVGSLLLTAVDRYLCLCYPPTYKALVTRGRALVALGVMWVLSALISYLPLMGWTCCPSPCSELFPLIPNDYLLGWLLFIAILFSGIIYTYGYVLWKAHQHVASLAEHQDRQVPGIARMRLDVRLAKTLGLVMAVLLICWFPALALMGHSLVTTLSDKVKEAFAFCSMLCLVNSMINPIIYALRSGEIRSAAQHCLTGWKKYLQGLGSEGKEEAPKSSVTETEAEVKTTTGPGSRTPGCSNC

Plasma = assay: Drug level in rat complete Freund's adjuvant-induced inflammation model plasma at 30 mg/kg, sc; format: ADME, organism-based; set-up: dose 30 mg/kg, route subcutaneous; conditions: in vivo, read-out: Drug uptake; in short: as §3
Brain = assay: Drug level in rat complete Freund's adjuvant-induced inflammation model brain at 30 mg/kg, sc; format: ADME, organism-based; set-up: dose 30 mg/kg, route subcutaneous; conditions: in vivo, read-out: Drug uptake; in short: as §3
Rattus norvegicus [12] = organism: Rattus norvegicus
Rattus norvegicus [13] = assay: Antiinflammatory activity in sc dosed rat assessed as inhibition of complete Freund's adjuvant-induced paw withdrawal threshold after 60 mins; format: functional, organism-based; in short: as §4
[14] = biological target: Cannabinoid receptor 1 (Rattus norvegicus) (UniProt P20272); assay: Agonist activity at rat CB1 receptor expressed in CHOK1 cells assessed as inhibition of forskolin-induced cAMP production treated 15 mins before forskolin challenge measured after 1 hr by HTRF assay relative to control; format: functional, cell-based; conditions: CHO-K1; in short: as §2
Cannabinoid receptor 1 (Rattus norvegicus), sequence (P20272 whole entry): as the sequence (P20272 whole entry) above

[15] = biological target: T4, Cannabinoid receptor 2 (Rattus norvegicus) (UniProt Q9QZN9); assay: Agonist activity at rat CB2 receptor expressed in CHOK1 cells assessed as inhibition of forskolin-induced cAMP production treated 15 mins before forskolin challenge measured after 1 hr by HTRF assay relative to control; format: functional, cell-based; conditions: CHO-K1; in short: as §2
T4 sequence (whole entry): T3 sequence (Q9QZN9 whole entry)

[16] = Half life in rat at 2 mg/kg, iv; format: ADME, organism-based; set-up: dose 2 mg/kg, route intravenous; conditions: in vivo
[17] = Clearance in rat at 2 mg/kg, iv; format: ADME, organism-based; set-up: dose 2 mg/kg, route intravenous; conditions: in vivo
Rattus norvegicus [18] = organism: Rattus norvegicus; assay: animal or person; conditions: sc, 1 h, read-out: INH

SMILES	IC50 (Cannabinoid receptor 2 [1]) [nM]	Emax (Cannabinoid receptor 2 [2]) [%]	IC50 (Cannabinoid receptor 1 [5]) [nM]	Emax (Cannabinoid receptor 1 [6]) [%]	also measured
CN1CCOCC1C(=O)N1CC[C@@](O)(c2ccccc2)[C@@H]2CCCC[C@@H]21 (mixture of isomers)	30	100	> 17000	–	logP [3]: 2.28; fraction unbound [4]: 0.34
O=C(c1ccc(Cl)cc1)N1CC[C@](O)(c2ccccc2)[C@H]2CCCC[C@H]21	0.14	90	312	79	–
O=C(c1ccccc1)N1CC[C@](O)(c2ccccc2)[C@H]2CCCC[C@@H]21	45	99	> 17000	14	–
O=C(c1ccccc1)N1CC[C@](O)(c2ccccc2)[C@H]2CCCC[C@H]21	4.2	100	4540	76	–
O=C(c1ccc2ncccc2c1)N1CC[C@@](O)(c2ccccc2)[C@@H]2CCCC[C@@H]21 (racemic)	0.53	87	261	95	Ratio IC50 (Homo sapiens): 492
O=C(c1cccc2[nH]ccc12)N1CC[C@](O)(c2ccccc2)[C@H]2CCCC[C@H]21	0.62	100	> 17000	64	–
Cc1ccc(C(=O)N2CC[C@@](O)(c3ccccc3)[C@@H]3CCCC[C@@H]32)cn1 [listing 1 of 2 here]	7.3	–	5020	–	concentration (Cerebrospinal fluid): 0.223 µM; inhibition in vivo at 10 mg/kg (Rattus norvegicus [7]): 28.2%; inhibition in vivo at 100 mg/kg (Rattus norvegicus [8]): 76.4%; inhibition in vivo at 30 mg/kg (Rattus norvegicus [9]): 53.6%; IC50 (Cannabinoid receptor 1 [10]): 1890 nM; IC50 (Cannabinoid receptor 2 [11]): 6.3 nM; concentration (Plasma): 4.2 µM; concentration (Brain): 3.2 µM
O=C(c1cnc2ccccc2c1)N1CC[C@@](O)(c2ccccc2)[C@@H]2CCCC[C@@H]21 (racemic)	3.38	96	1530	69	Ratio IC50 (Homo sapiens): 452
Cc1ccc(C(=O)N2CC[C@@](O)(c3ccccc3)[C@@H]3CCCC[C@@H]32)cn1 (racemic)	14	–	> 17000	–	logP [3]: 2.26; fraction unbound [4]: 0.15
O=C(c1ccc2[nH]ccc2c1)N1CC[C@@](O)(c2ccccc2)[C@@H]2CCCC[C@@H]21 (racemic)	1.4	104	1000	91	Ratio IC50 (Homo sapiens): 716
Cc1ccc(C(=O)N2CC[C@@](O)(c3ccccc3)[C@@H]3CCCC[C@@H]32)cn1 [listing 2 of 2 here]	–	103	–	78	Papp (Rattus norvegicus [12]): 36 ×10⁻⁶ cm/s; inhibition (Rattus norvegicus [13]): Dose-dependent effect; Emax [14]: 94%; Emax [15]: 119%
O=C(c1cc(-c2ccccc2F)[nH]n1)N1CC[C@](O)(c2ccccc2)[C@H]2CCCC[C@H]21	21	99	> 17000	46	–
O=C(C1CN(CC(F)(F)F)CCO1)N1CC[C@@](O)(c2ccccc2)[C@@H]2CCCC[C@@H]21 (mixture of isomers)	30	99	4040	96	–
O=C(c1ccc2cnccc2n1)N1CC[C@@](O)(c2ccccc2)[C@@H]2CCCC[C@@H]21 (racemic)	5.5	99	3440	69	Ratio IC50 (Homo sapiens): 626
CN1CCC(C(=O)N2CC[C@](O)(c3ccccc3)[C@H]3CCCC[C@@H]32)C1 (stereo partly specified)	> 17000	34	> 17000	34	–
O=C(c1cnco1)N1CC[C@@](O)(c2ccccc2)[C@@H]2CCCC[C@@H]21 (racemic)	156	98	3440	50	–
O=C(c1cccc2[nH]ncc12)N1CC[C@@](O)(c2ccccc2)[C@@H]2CCCC[C@@H]21 (racemic)	4	102	> 17000	15	half-life [16]: 25.8 min; Ratio IC50 (Homo sapiens): > 4000; fraction unbound [4]: 0.048; clearance [17]: 70 mL/min/kg
O=C(c1ccc2ccccc2n1)N1CC[C@](O)(c2ccccc2)[C@H]2CCCC[C@@H]21	41	98	2020	84	–
COc1ccc2cc([C@H](C)C(=O)O)ccc2c1 [NAPROXEN]	–	–	–	–	inhibition in vivo at 20 mg/kg (Rattus norvegicus [18]): 23.9%
O=C(c1ccc(Cl)cc1)N1CC[C@](O)(c2ccccc2)[C@H]2CCCC[C@@H]21	24	90	963	72	–
O=C(c1cccc2[nH]ccc12)N1CC[C@](O)(c2ccccc2)[C@H]2CCCC[C@@H]21	22	94	> 17000	31	–
O=C(c1ccc2ccccc2n1)N1CC[C@](O)(c2ccccc2)[C@H]2CCCC[C@H]21	0.82	98	188	98	–
O=C(c1cccc2[nH]cnc12)N1CC[C@@](O)(c2ccccc2)[C@@H]2CCCC[C@@H]21 (racemic)	35	101	> 17000	53	Ratio IC50 (Homo sapiens): > 486
CN1CCC(C(=O)N2CC[C@](O)(c3ccccc3)[C@H]3CCCC[C@H]32)C1 (stereo partly specified)	5.9	102	> 17000	6	–
